Test [1] has as its system Candida albicans. Nature of the test: Antifungal activity against Candida albicans ATCC 10231 at pH 7 after 20 h in presence of 10% beef serum. The settings on record: ATCC 10231, 20 h.
Test [2] relates to Candida albicans. Nature of the test: Antifungal activity against Candida albicans ATCC 10231 at pH 5.6 after 20 h in absence of 10% beef serum. The settings on record: ATCC 10231, 20 h.
Test [3] concerns Mucor mucedo. Put plainly: Antifungal activity against Mucor mucedo ATCC 7941 at <100 ug/ml at pH 5.6 after 20 h in absence of 10% beef serum.
The subject of test [4] is Mucor mucedo. Nature of the test: Antifungal activity against Mucor mucedo ATCC 7941 at <100 ug/ml at pH 7 after 20 h in presence of 10% beef serum.
Test [5] has as its system Trichophyton mentagrophytes. Put plainly: Antifungal activity against Trichophyton mentagrophytes ATCC 9129 at <100 ug/ml at pH 5.6 after 5 days in presence of 10% beef serum. The test is classed as functional, organism-based. The method, boiled down: (§1)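 Agar-dilution MIC in Sabouraud dextrose agar at pH 5.6 or 7.0, with or without 10% beef serum. Plates were incubated at 28 °C for 5 days. MIC is the lowest concentration (µg/mL) giving 100% inhibition. Steps were 1 µg/mL up to 10, 2 µg/mL from 10–20, and 10 µg/mL from 20–100; 100 µg/mL was the top level, and no inhibition there is scored as >100.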

Test [6] concerns Mucor mucedo. Nature of the test: Antifungal activity against Mucor mucedo ATCC 7941 at <100 ug/ml at pH 7 after 20 h in absence of 10% beef serum.
Test [7] concerns Aspergillus niger. Nature of the test: Antifungal activity against Aspergillus niger ATCC 1004 at pH 7 after 5 days in presence of 10% beef serum. The test is classed as functional. The following applies: Aspergillus niger, ATCC 1004, 120 h; read-out: MIC. The procedure, abridged:
as §1

Test [8] relates to Trichophyton mentagrophytes. Nature of the test: Antifungal activity against Trichophyton mentagrophytes ATCC 9129 at <100 ug/ml at pH 7 after 5 days in presence of 10% beef serum. In kind it is functional, organism-based. The procedure, abridged: as §1
The test system of test [9] is Candida albicans. Nature of the test: Antifungal activity against Candida albicans ATCC 10231 at pH 7 after 20 h in absence of 10% beef serum. The following applies: ATCC 10231, 20 h.
In test [10] the test system is Candida albicans. Nature of the test: Antifungal activity against Candida albicans ATCC 10231 at pH 5.6 after 20 h in presence of 10% beef serum. The settings on record: ATCC 10231, 20 h.
Test [11] relates to Mucor mucedo. Put plainly: Antifungal activity against Mucor mucedo ATCC 7941 at <100 ug/ml at pH 5.6 after 20 h in presence of 10% beef serum.
For test [12], the system named is Trichophyton mentagrophytes. Nature of the test: Antifungal activity against Trichophyton mentagrophytes ATCC 9129 at <100 ug/ml at pH 5.6 after 5 days in absence of 10% beef serum. In kind it is functional, organism-based. The procedure, abridged:
as §1

In test [13] the test system is Aspergillus niger. Put plainly: Antifungal activity against Aspergillus niger ATCC 1004 at pH 5.6 after 5 days in presence of 10% beef serum. The test is classed as functional. The following applies: Aspergillus niger, ATCC 1004, 120 h; read-out: MIC. The method, boiled down: as §1
The test system of test [14] is Aspergillus niger. Put plainly: Antifungal activity against Aspergillus niger ATCC 1004 at pH 5.6 after 5 days in absence of 10% beef serum. The test is classed as functional. The following applies: Aspergillus niger, ATCC 1004, 120 h; read-out: MIC. The procedure, abridged: as §1
Test [15] has as its system Aspergillus niger. Nature of the test: Antifungal activity against Aspergillus niger ATCC 1004 at pH 7 after 5 days in absence of 10% beef serum. The settings on record: Aspergillus niger, ATCC 1004, 120 h; read-out: MIC. In kind it is functional. The method, boiled down: as §1
Test [16] has as its system Trichophyton mentagrophytes. Put plainly: Antifungal activity against Trichophyton mentagrophytes ATCC 9129 at <100 ug/ml at pH 7 after 5 days in absence of 10% beef serum. The test is classed as functional, organism-based. The method, boiled down: as §1
Test [17] deals with Aspergillus niger. Nature of the test: Antifungal activity against Aspergillus niger ATCC 1004 at <100 ug/ml at pH 7 after 5 days in absence of 10% beef serum. In kind it is functional, organism-based. The method, boiled down:
as §1

In test [18] the test system is Candida albicans. Put plainly: Antifungal activity against Candida albicans ATCC 10231 at <100 ug/ml at pH 5.6 after 20 h in presence of 10% beef serum.
The test system of test [19] is Aspergillus niger. Nature of the test: Antifungal activity against Aspergillus niger ATCC 1004 at <100 ug/ml at pH 5.6 after 5 days in presence of 10% beef serum. In kind it is functional, organism-based. The procedure, abridged:
as §1

Test [20] concerns Aspergillus niger. Put plainly: Antifungal activity against Aspergillus niger ATCC 1004 at <100 ug/ml at pH 7 after 5 days in presence of 10% beef serum. In kind it is functional, organism-based. The procedure, abridged: as §1
The test system of test [21] is Candida albicans. Nature of the test: Antifungal activity against Candida albicans ATCC 10231 at <100 ug/ml at pH 7 after 20 h in absence of 10% beef serum.
The test system of test [22] is Candida albicans. Nature of the test: Antifungal activity against Candida albicans ATCC 10231 at <100 ug/ml at pH 7 after 20 h in presence of 10% beef serum.
The subject of test [23] is Candida albicans. Nature of the test: Antifungal activity against Candida albicans ATCC 10231 at <100 ug/ml at pH 5.6 after 20 h in absence of 10% beef serum.
For test [24], the system named is Aspergillus niger. Nature of the test: Antifungal activity against Aspergillus niger ATCC 1004 at <100 ug/ml at pH 5.6 after 5 days in absence of 10% beef serum. The test is classed as functional, organism-based. The method, boiled down:
as §1

Values after ≈ are worked out from the molar mass of the structure shown. Active and inactive are the calls of the source. The rule behind the calls is not given here.

For `Nc1nc(=O)[nH]cc1F` [FLUCYTOSINE], the MIC worked out at 14 µg/mL with Candida albicans [1]; 9 µg/mL (≈ 69.7 µM) in the test with Candida albicans [2]; 10 µg/mL in the test with Aspergillus niger [7]; 9 µg/mL (≈ 69.7 µM) with Candida albicans [9]; 14 µg/mL in the test with Candida albicans [10]; 8 µg/mL in the test on Aspergillus niger [13]. For the same compound, the figures for the minimum inhibitory concentration (MIC) with Aspergillus niger [14] and with Aspergillus niger [15] were 9 µg/mL (≈ 69.7 µM) and 7 µg/mL (≈ 54.2 µM), respectively. The inhibition entry (in the test with Mucor mucedo [3]; with Mucor mucedo [4]; in [5]; in the test on Mucor mucedo [6]; in [8]; with Mucor mucedo [11]) was “inactive” in each case. The inhibition entry in test [12] and in test [16] was “inactive” each time.
Regarding `COC(=O)C(Br)C(C)F` (stereo not drawn), the inhibition result with Aspergillus niger [17], with Mucor mucedo [3], with Candida albicans [18], with Aspergillus niger [19], in the test with Aspergillus niger [20] and in the test with Mucor mucedo [4] was “inactive” each time. In addition, the inhibition result (in the test with Candida albicans [21]; in test [5]; with Mucor mucedo [6]; in test [8]; with Candida albicans [22]; in the test on Mucor mucedo [11]) was “inactive” in each case. Further, the inhibition result (in test [12]; in the test on Candida albicans [23]; with Aspergillus niger [24]; in test [16]) was “inactive” in each case.
On to `O=c1[nH]cc(F)c(=O)[nH]1`, for which the inhibition result with Aspergillus niger [17], with Mucor mucedo [3], in the test on Candida albicans [18], with Aspergillus niger [19], in the test with Aspergillus niger [20] and with Mucor mucedo [4] was “inactive” each time. Moreover, the inhibition entry (with Candida albicans [21]; in test [5]; in the test on Mucor mucedo [6]; in test [8]; with Candida albicans [22]; in the test on Mucor mucedo [11]) was “inactive” in each case. In addition, the inhibition result (in test [12]; in the test with Candida albicans [23]; in the test with Aspergillus niger [24]; in test [16]) was “inactive” each time.
Turning to `CCCCCCOC(=O)[C@H](F)[C@@H](Br)C(=O)OCCCCCC` (relative stereo), the inhibition entry in the test with Aspergillus niger [17], with Mucor mucedo [3], with Candida albicans [18], with Aspergillus niger [19], in the test on Aspergillus niger [20] and in the test with Mucor mucedo [4] was “inactive” each time. The inhibition result (in the test with Candida albicans [21]; in [5]; with Mucor mucedo [6]; in [8]; in the test with Candida albicans [22]; in the test with Mucor mucedo [11]) was “inactive” in each case. Also, the inhibition entry (in test [12]; in the test with Candida albicans [23]; with Aspergillus niger [24]; in test [16]) was “inactive” throughout.
As for `CCCCCCOC(=O)/C=C/C(=O)OCCCCCC`, the inhibition result with Aspergillus niger [17], in the test with Mucor mucedo [3], in the test on Candida albicans [18], with Aspergillus niger [19], in the test with Aspergillus niger [20] and in the test on Mucor mucedo [4] was “inactive” in each case. The inhibition entry (in the test with Candida albicans [21]; in [5]; with Mucor mucedo [6]; in test [8]; with Candida albicans [22]; in the test on Mucor mucedo [11]) was “inactive” in each case. In addition, the inhibition result (in test [12]; in the test with Candida albicans [23]; with Aspergillus niger [24]; in test [16]) was “inactive” each time.
With `CCCCCCOC(=O)/C=C\C(=O)OCCCCCC`, the inhibition entry with Aspergillus niger [17], in the test on Mucor mucedo [3], in the test with Candida albicans [18], in the test with Aspergillus niger [19], with Aspergillus niger [20] and in the test with Mucor mucedo [4] was “inactive” in each case. Moreover, the inhibition result (in the test with Candida albicans [21]; in test [5]; with Mucor mucedo [6]; in test [8]; in the test with Candida albicans [22]; in the test with Mucor mucedo [11]) was “inactive” throughout. The inhibition entry (in test [12]; in the test with Candida albicans [23]; with Aspergillus niger [24]; in [16]) was “inactive” throughout.
For `CCCCCCOC(=O)[C@@H](F)[C@@H](Br)C(=O)OCCCCCC` (relative stereo), the inhibition entry with Aspergillus niger [17], in the test on Mucor mucedo [3], in the test on Candida albicans [18], in the test on Aspergillus niger [19], with Aspergillus niger [20] and in the test with Mucor mucedo [4] was “inactive” throughout. Moreover, the inhibition result (in the test on Candida albicans [21]; in test [5]; with Mucor mucedo [6]; in test [8]; in the test on Candida albicans [22]; in the test with Mucor mucedo [11]) was “inactive” each time. Moreover, the inhibition result (in [12]; in the test with Candida albicans [23]; with Aspergillus niger [24]; in [16]) was “inactive” each time.
Consider `COC(=O)/C=C/CC(=O)OC`, for which the inhibition entry with Aspergillus niger [17], with Mucor mucedo [3], in the test on Candida albicans [18], in the test with Aspergillus niger [19], with Aspergillus niger [20] and in the test on Mucor mucedo [4] was “inactive” throughout. The inhibition entry (with Candida albicans [21]; in [5]; with Mucor mucedo [6]; in test [8]; in the test on Candida albicans [22]; in the test on Mucor mucedo [11]) was “inactive” each time. In addition, the inhibition result (in test [12]; in the test with Candida albicans [23]; in the test on Aspergillus niger [24]; in [16]) was “inactive” throughout.

The term MIC denotes the lowest concentration that inhibits growth of the organism.

For the origin of these results see ChEMBL document CHEMBL3244142, “Antifungal properties of 2-bromo-3-fluorosuccinic acid esters and related compounds” (1977).
